Test results taken from ChEMBL document CHEMBL2086359, “Tormentic acid derivatives: synthesis and apoptotic activity” (Eur J Med Chem, 2012).
Calls of active or inactive are those of the source. The calls are words filed in the database; no cut-off is given here.

How the values were obtained:
A2780 = assay: Cytotoxicity against human A2780 cells after 96 hrs by SRB assay; type: functional, cell-based
Method in brief: (§1)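 Monolayer cultures kept in RPMI 1640 with 10% heat-inactivated FBS and penicillin/streptomycin at 37 °C, 5% CO2. Exponentially growing cells were seeded and treated 24 h later with serial dilutions (0–30 µM) for 96 h, with DMSO or DMF at most 0.5% final. Cells were fixed with 10% TCA at 4 °C and stained with 0.4% SRB for about 30 min. Plates were washed with 1% acetic acid and the dye dissolved in 10 mM Tris base. Absorbance was read at 570 nm and survival taken relative to untreated controls. IC50 was estimated from dose–response curves, averaged from at least 5 independent experiments.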

DLD-1 = assay: Cytotoxicity against human DLD1 cells after 96 hrs by SRB assay; type: functional, cell-based; method in brief: as §1
[1] = Cytotoxicity against human 518A2 cells after 96 hrs by SRB assay; type: functional, cell-based; method in brief: as §1
NIH3T3 = assay: Cytotoxicity against mouse NIH/3T3 cells after 96 hrs by SRB assay; type: cell-based; method in brief: as §1
8505C [2] = assay: Cytotoxicity against human 8505C cells after 96 hrs by SRB assay; type: functional, cell-based; method in brief: as §1
MCF7 = assay: Cytotoxicity against human MCF7 cells after 96 hrs by SRB assay; type: functional, cell-based; method in brief: as §1
518A2 [3] = assay: Induction of apoptosis in human 518A2 cells after 24 to 48 hrs by DNA laddering assay; type: functional, cell-based
Method in brief: (§2)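 About 1×10^6 cells were grown in 25 cm2 flasks to 80% and exposed to compound-loaded medium for 24–48 h, with blank medium as control. Cells were collected from the supernatant (300 g, 4 °C), washed in PBS and lysed. Lysates were digested with RNase for 2 h at 37 °C, then with proteinase K for 12 h at 50 °C. DNA was run on agarose gel electrophoresis ([…], 2 h).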

8505C [4] = assay: Induction of apoptosis in human 8505C cells after 24 to 48 hrs by DNA laddering assay; type: functional, cell-based; method in brief: as §2
[5] = Cytotoxicity against human A253 cells after 96 hrs by SRB assay; type: functional, cell-based; method in brief: as §1
A549 = assay: Cytotoxicity against human A549 cells after 96 hrs by SRB assay; type: functional, cell-based; method in brief: as §1
[6] = Cytotoxicity against human WW030272 cells after 96 hrs by SRB assay; type: cell-based; method in brief: as §1
8505C [7] = assay: Induction of apoptosis in human 8505C cells assessed as migration of phosphatidylserine from inner to outer cell membrane at 30 uM after 6 hrs by Annexin V-FITC/PI based FACS analysis; type: functional
8505C [8] = assay: Induction of apoptosis in human 8505C cells assessed as induction of cell death after 24 to 48 hrs by AO/PI exclusion dye assay; type: functional, cell-based
Method in brief: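 About 1×10^6 cells were grown in 25 cm2 flasks to 80% and given compound-loaded medium for 24–48 h, with blank medium as control. Cells were recovered from the supernatant (300 g, 4 °C), washed and resuspended in PBS. They were mixed 1:1 with AO/PI solution and viewed by fluorescence microscopy: green cells were scored as apoptotic, red as necrotic.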

8505C [9] = assay: Induction of apoptosis in human 8505C cells assessed as blebbing of nuclear membrane at 30 uM after 24 hrs by acridine orange based fluorescence microscopy analysis; type: functional, cell-based
Method in brief: (§3)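 They were treated with 30 µM compound, and the next day washed with PBS and stained with acridine orange. Living cells were inspected by fluorescence microscopy for chromatin condensation and nuclear membrane blebbing.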

518A2 [10] = assay: Induction of apoptosis in human 518A2 cells assessed as blebbing of nuclear membrane at 30 uM after 24 hrs by acridine orange based fluorescence microscopy analysis; type: functional, cell-based; method in brief: as §3
8505C [11] = assay: Induction of apoptosis in human 8505C cells assessed as condensation of chromatin at 30 uM after 24 hrs by acridine orange based fluorescence microscopy analysis; type: functional, cell-based; method in brief: as §3
518A2 [12] = assay: Induction of apoptosis in human 518A2 cells assessed as condensation of chromatin at 30 uM after 24 hrs by acridine orange based fluorescence microscopy analysis; type: functional, cell-based; method in brief: as §3

| SMILES | IC50 (A2780) | IC50 (DLD-1) | IC50 [1] | IC50 (NIH3T3) | IC50 (8505C [2]) | IC50 (MCF7) | Activity (518A2 [3]) | Activity (8505C [4]) | IC50 [5] | IC50 (A549) | IC50 [6] | Activity (8505C [7]) | Activity (8505C [8]) | Activity (8505C [9]) | Activity (518A2 [10]) | Activity (8505C [11]) | Activity (518A2 [12]) |
| --- | --- | --- | --- | --- | --- | --- | --- | --- | --- | --- | --- | --- | --- | --- | --- | --- | --- |
| COC(=O)[C@]12CC[C@@H](C)[C@@](C)(O)[C@H]1C1=CC[C@@H]3[C@@]4(C)CC(=O)[C@H](O)C(C)(C)[C@@H]4CC[C@@]3(C)[C@]1(C)CC2 | 17.8 µmol | > 30 µmol | > 30 µmol | 19.2 µmol | > 30 µmol | 28.7 µmol | Active | Active | – | – | – | – | – | – | – | – | – |
| COC(=O)[C@]12CC[C@@H](C)[C@@](C)(O)[C@H]1C1=CC[C@@H]3[C@@]4(C)C[C@@H](O)C(=O)C(C)(C)[C@@H]4CC[C@@]3(C)[C@]1(C)CC2 | 4.9 µmol | 18 µmol | 8.9 µmol | 7.7 µmol | 12.9 µmol | 9.4 µmol | Active | Active | 6.8 µmol | 11.8 µmol | – | – | – | – | – | – | – |
| COC(=O)[C@]12CC[C@@H](C)[C@@](C)(O)[C@H]1C1=CC[C@@H]3[C@@]4(C)CC(=O)[C@H](OC(C)=O)C(C)(C)[C@@H]4CC[C@@]3(C)[C@]1(C)CC2 | 4.4 µmol | 13.5 µmol | 5.6 µmol | 6.7 µmol | 7 µmol | 8.2 µmol | Active | Active | 6.7 µmol | 7.8 µmol | – | – | – | – | – | – | – |
| COC(=O)[C@]12CC[C@@H](C)[C@@](C)(O)[C@H]1C1=CC[C@@H]3[C@@]4(C)C=C(O)C(=O)C(C)(C)[C@@H]4CC[C@@]3(C)[C@]1(C)CC2 | > 30 µmol | > 30 µmol | 17.2 µmol | > 30 µmol | 25 µmol | 26 µmol | Active | Active | > 30 µmol | > 30 µmol | – | – | – | – | – | – | – |
| COC(=O)[C@]12CC[C@@H](C)[C@@](C)(O)[C@H]1C1=CC[C@@H]3[C@@]4(C)C[C@@H](O)[C@@H](O)C(C)(C)[C@@H]4CC[C@@]3(C)[C@]1(C)CC2 [EUSCAPHIC ACID METHYL ESTER] | 12.8 µmol | 35.8 µmol | 27.7 µmol | > 30 µmol | 29.3 µmol | 17.8 µmol | Active | Active | 16.4 µmol | 30.6 µmol | 23.4 µmol | – | – | – | – | – | – |
| CC(=O)O[C@@H]1C[C@]2(C)[C@H]3CC=C4[C@H]5[C@](C(=O)O)(CC[C@@H](C)[C@@]5(C)O)CC[C@@]4(C)[C@]3(C)CC[C@H]2C(C)(C)[C@H]1O | 24.3 µmol | > 30 µmol | > 30 µmol | > 30 µmol | > 30 µmol | 25.3 µmol | Active | Active | > 30 µmol | > 30 µmol | – | – | – | – | – | – | – |
| COC(=O)[C@]12CC[C@@H](C)[C@@](C)(O)[C@H]1C1=CC[C@@H]3[C@@]4(C)C[C@@H](O)[C@H](OC(=O)CCl)C(C)(C)[C@@H]4CC[C@@]3(C)[C@]1(C)CC2 | 4.1 µmol | 6 µmol | 5.5 µmol | 4.2 µmol | 7.5 µmol | 6.9 µmol | Active | Active | 4.1 µmol | 10 µmol | – | – | – | – | – | – | – |
| CC(=O)O[C@@H]1C[C@]2(C)[C@H]3CC=C4[C@H]5[C@](C(=O)O)(CC[C@@H](C)[C@@]5(C)O)CC[C@@]4(C)[C@]3(C)CC[C@H]2C(C)(C)[C@H]1OC(C)=O | 17.6 µmol | > 30 µmol | > 30 µmol | 32.3 µmol | > 30 µmol | 20.4 µmol | Active | Active | 27.3 µmol | > 30 µmol | – | – | – | – | – | – | – |
| C[C@@H]1CC[C@]2(C(=O)O)CC[C@]3(C)C(=CC[C@@H]4[C@@]5(C)C[C@@H](O)[C@H](O)C(C)(C)[C@@H]5CC[C@]43C)[C@@H]2[C@]1(C)O [TOMENTIC ACID] | > 30 µmol | 31 µmol | > 30 µmol | > 30 µmol | 23.4 µmol | 32.3 µmol | Active | Active | > 30 µmol | 31 µmol | 47.7 µmol | Active | Active | – | – | – | – |
| CC(=O)O[C@H]1[C@H](O)C[C@]2(C)[C@H]3CC=C4[C@H]5[C@](C(=O)O)(CC[C@@H](C)[C@@]5(C)O)CC[C@@]4(C)[C@]3(C)CC[C@H]2C1(C)C | 28.1 µmol | > 30 µmol | > 30 µmol | > 30 µmol | > 30 µmol | 26.2 µmol | Active | Active | > 30 µmol | > 30 µmol | – | – | – | – | – | – | – |
| COC(=O)[C@]12CC[C@@H](C)[C@@](C)(O)[C@H]1C1=CC[C@@H]3[C@@]4(C)C[C@@H](O)[C@H](O)C(C)(C)[C@@H]4CC[C@@]3(C)[C@]1(C)CC2 [TORMENTIC ACID METHYL ESTER] | 23.9 µmol | 37.4 µmol | 31.3 µmol | 15.6 µmol | 42 µmol | 31.3 µmol | Active | Active | 17 µmol | – | 47.5 µmol | – | Active | Active | Active | Active | Active |
| CC1(C)CC[C@]2(C(=O)O)CC[C@]3(C)C(=CC[C@@H]4[C@@]5(C)C[C@@H](O)[C@H](O)C(C)(C)[C@@H]5CC[C@]43C)[C@@H]2C1 | – | – | – | – | – | – | – | – | – | – | – | – | Active | – | – | – | – |
| COC(=O)[C@]12CC[C@@H](C)[C@@](C)(O)[C@H]1C1=CC[C@@H]3[C@@]4(C)C[C@@H](OC(C)=O)C(=O)C(C)(C)[C@@H]4CC[C@@]3(C)[C@]1(C)CC2 | 9 µmol | 28.2 µmol | 28.9 µmol | 25.1 µmol | > 30 µmol | 14.8 µmol | Active | Active | 18.5 µmol | 31.3 µmol | – | – | – | – | – | – | – |
| COC(=O)[C@]12CC[C@@H](C)[C@@](C)(O)[C@H]1C1=CC[C@@H]3[C@@]4(C)C[C@H](O)[C@H](O)C(C)(C)[C@@H]4CC[C@@]3(C)[C@]1(C)CC2 | 18.9 µmol | > 30 µmol | > 30 µmol | > 30 µmol | > 30 µmol | 22.6 µmol | Active | Active | 15.3 µmol | > 30 µmol | – | – | – | – | – | – | – |
| COC(=O)[C@]12CC[C@@H](C)[C@@](C)(O)[C@H]1C1=CC[C@@H]3[C@@]4(C)C[C@@H](OC(=O)CCl)[C@H](O)C(C)(C)[C@@H]4CC[C@@]3(C)[C@]1(C)CC2 | 2.6 µmol | 3.7 µmol | 4.5 µmol | 2.1 µmol | 4.6 µmol | 2.6 µmol | Active | Active | 4.6 µmol | 9.7 µmol | – | – | – | – | – | – | – |
